This note sets out measurements from the RNAGym collection of RNA variant scans (doi:10.1126/science.aae0568).

Fewer inactive variants are shown than the library holds. Some results are limits rather than exact numbers.

B1: tRNA (parent)
chain: GUUCCGUUGGCGUAAUGGUAACGCGUCUCCCUCCUAAGGAGAAGACUGCGGGUUCGAGUCCCGUACGGAACG

Variants of B1 are the subject of the data set. As to the kind of experiment: yeast fitness relative to wild type (ratio to wild type); higher = fitter; tRNA-Arg(CCU), competitive growth, 37 C, YPD. The method in brief: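 Genotype frequency changes were the basis for Darwinian fitness relative to wild type. The frequencies came from 100-nucleotide paired-end sequencing of gene amplicons from the start population and each end population of pooled yeast strains with tRNA-Arg(CCU) gene variants at the native locus. Competition ran in YPD at 37°C for 24 hours in six replicates, genotypes needed ≥ 100 starting reads, and estimates < 0.5 were set to 0.5.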
For GUUCCGUUGGCGUAUUGGUAACGCGUCUCCUUCCACAGGAGAAGACUGCGGGAUCGAGUCCCGUACGCAACG, the yeast fitness is no more than 0.5. The result for GUUCCGUUGGCGUAUUGGUAACGCGUCUCCGUCCUAAGGAGAAGACUGCGGGAUUGCGUGCCGUACCGAACG reads 0.546. The result for GUUCCGUUGGCGUAUUGGUAACGCGUCUCCCUCCUAAGGAGAAGACUGCGGGUUCGAGUCCCGUAGGGAACG reads 0.671; that for GUUCCGUUGGCGUAUUGGUAACGCGUCUCCCUCCUAAGGAGAAGAUUGCGGGUUCGAGUCCCGUACGGAACG, 0.978; that for GUUCCGUUGGCGUAUUGGUAACGCGUCUCCCUCCUAAGGAGAAGAGUGCGGGUUCGAGUCCCGUACGGAACG, 0.825.

Consider GUUCCGUUGGCGUAUUGGUAACGCGUCUCCCUCCUAAGGAGAAGAAUGCGGGUUCGAGUCCCGUACGGAACG, for which the yeast fitness was 0.719. The result for GUUCCGUUGGCGUAUUGAUAACGCGUCUCCCUCCUAAGGAGAAGACUGCGGGUUCGUGUCCCGUACGGAACG reads no more than 0.5. The result for GUUCCGUUGGCGUAUUGGUAACGCGUCUCUCUCCUAAGGAGAAGACUGCGGAUUCGAGUCCCGUUCGGAACG reads no more than 0.5; that for GUUCCGUUGGCGUAUUGGUAACGCGUCUCCCUCCUAAGGAGAAGACUGCGGGUUGGAGUCCCGCCCGGAACG, no more than 0.5; that for GUUCCGUUGGCGUAUUGGUAACGCGUCUCCCUGGUAAGGAGAAGUCUGCGAGUUCGAGUCCCGUACGGAACG, no more than 0.5. For the variant GUUCCGUUGGCGUAUUGGUAACGCGUCUCCCUGCUAAGGAGAAGACUGCGGAUUCGAGUCCCGUGCGGAACG, the yeast fitness was no more than 0.5. The result for GUUCCGUUGGCGUAUUGGUAACGCGUCUCCCUACUAGGGAGAAGACUGCGGGCUCGAGUCCCGUACGGAACG reads 0.668. The result for GUUCCGUUGGCGUAUUGGUAACGCGUCUCCAUCCUAAGGAGAAGACUGGGGGUUCGAGUCCCGUACGGAACG reads 0.576; that for GUUCCGUUGGCGUAUUGGUAACGCGUCUCCCUGCUAAGGAGAAGACUGCGGGUUCGAGUCCGGUACGGAACG, 0.602. The result for GUUCCGUUGGCGUAUUGGUAACGCGUCUCGCUCCUAAAGAGAAGACUGCGGGUCCGAGUCCCGUACGGAACG reads 0.553. As to GUUCCGUUGGCGUAUUGGUAACGCGUCUCCCUCCUAAGGAGAAGAUUGCGGGUUCGAGUCCCGUUCGCAACG, the yeast fitness was no more than 0.5.

On to GUUCCGUUGGCGUAUUGGUAACGCGUCUCCGUUCUACGGAGAAGACUGCGGGUUCGAGUCCCGUUCAGAACG, for which the yeast fitness is no more than 0.5.

GUUCCGUUGGCGUAUUGCUAACGCGUCUGCCUCCUAAGGAGAAGACUGCGGGUUCGAGUCCCGAACGGCACG: the yeast fitness was 0.598. The result for GUUCCGUUGGCGUAUUGGUAACGCGUCUCCCUCCUAAGGAGAAGAUUGCGGGUCCGAGUCCCGUACGGAACG reads 0.684; that for GUUCCGUUGGCGUAUUGGUAACGCGUCUCCCUCCUAAGGAGAAGACUGGGGGUUCGAGUCCCGUACGGAACG, 0.671; that for GUUCCGUUGGCGUAUUGGUAACGCGUCUCUCUCCUAAGGAGAAGACUGCGGGUUCGAGUCCUGUACGGAACG, 0.572. As to GUUCCGUUGGCGUAUUGGUAACGCGUCUCCGUCUUAAGGCGAAGACUGCGGGUUCGAGUCCCGUACGGAACG, the yeast fitness turned out to be 0.531.

Consider GUUCCGUUGGCGUAUUGGUAACGCGUCUCCCUCAUAAGGUGAAGACUGCGGAUUCGAGUCCCGUACGAAACG, for which the yeast fitness is no more than 0.5. The result for GUUCCGUUGGCGUAUUGGUAACGCGUCUCCCUCCUAAGGAGAAGACUGCGGGUUCGAGUGCCGUUCGGAACG reads no more than 0.5; that for GUUCCGUUGGCGUAUUGGUAACGCGUCUCCCUCCUAAGGAGAAGACUGCGGGUUAGAGUCCCGUACGGAACG, 0.503; that for GUUCCGUUGGCGUAUUGGUAACGCGUCUCCCUCCUAAGGAGAAGACUGCGGGUUUGAGUCCCGUACGGAACG, 0.672. The result for GUUCCGUUGGCGUAUUGGUAACGCGUCUCCCUCCUAAGGAGAAGACUGCGGGUUGGAGUCCCGUACGGAACG reads 0.604; that for GUUCCGUUGGCGUAUUGGUAACGCGUCUCCAUCCUAAGGAGAAGACUGCGGGUUCGAGUCCCGUACGGAGCG, no more than 0.5; that for GUUCCGUUGGCGUAUUGGUAACGCGUCUCUCUCCUAAGGGGAAGACUGCGGGUUUGAGUCCCGUACGGAACG, 0.653. For the variant GUUCCGUUGGCGUAUUGGUAACGCGUCUCGCUCUUAAGGAGAAGACUGCGGGUUCGAGUCCCGUACGGAACG, the yeast fitness amounted to 0.71. As for GUUCCGUUGGCGUAUUGGUAACGCGUCUCCAUCCUAAGGAGAAGACUGCGGGUUCGAGUCCUGUACGGAACG, the yeast fitness was found to be 0.573. For GUUCCGUUGGCGUAUUGAUAACGCGUCUCCCUCCCAAGGAGAAGACUGCGGGUUCGAAUCCCGUACGGAACG, the yeast fitness is no more than 0.5. As to GUUCCGUUGGCGUAUUGAUAACGCGUCUCCCUCCUAGGGAGAAGACUGCAGGUUCGAGUCCCGUACGGAACG, the yeast fitness is no more than 0.5. Take GUUCCGUUGGCGUAUUGGUAACGCGUCUCCCUCUUAAGGACAAGACUGCGGGUUCGAGUCCCGUACGGGACG: the yeast fitness was no more than 0.5. The result for GUUCCGUUGGCGUAUUGGUAACGCGUCUCCCUCCUAAGGAGAAGACUGCGGGUUCGAGUACCGUACGGAACG reads 0.512. The result for GUUCCGUUGGCGUAUUGGUAACGCGUCUCCCUUCUAAGGAGAAGACUGCGGGUUCGAGUCCCGGACGGACCG reads no more than 0.5; that for GUUCCGUUGGCGUAUUGGUAACGCGUCUCUCUCCUAAGGAGAAGACUGCGGGUUCGGGUCCCGUACGGAACG, no more than 0.5.
